Data reported in ChEMBL document CHEMBL1154063, “Facile synthesis and in vitro properties of 1-alkyl- and 1-alkyl-N-propargyl-1,2,3,4-tetrahydroisoquinoline derivatives on PC12 cells” (Eur J Med Chem, 2009).

Experiments:
[1] = system: PC-12; assay: Cytotoxicity against rat PC12 cells assessed as effect on cell viability at 1 mM after 48 hrs by tetrazolium/formazan assay; settings: pc-12, 48 h, 1000 µM
[2] = system: PC-12; assay: Cytotoxicity against rat PC12 cells assessed as effect on cell viability at 0.5 mM after 48 hrs by tetrazolium/formazan assay; settings: pc-12, 48 h, 500 µM
[3] = target: T1, Amine oxidase [flavin-containing] A (Homo sapiens, UniProt P21397); assay: Inhibition of MAOA at 100 nM after 60 mins using tyramine as substrate relative to control; set-up: scale not given: the % may be the effect or the level left; settings: 1 h
T1 sequence (P21397 whole entry): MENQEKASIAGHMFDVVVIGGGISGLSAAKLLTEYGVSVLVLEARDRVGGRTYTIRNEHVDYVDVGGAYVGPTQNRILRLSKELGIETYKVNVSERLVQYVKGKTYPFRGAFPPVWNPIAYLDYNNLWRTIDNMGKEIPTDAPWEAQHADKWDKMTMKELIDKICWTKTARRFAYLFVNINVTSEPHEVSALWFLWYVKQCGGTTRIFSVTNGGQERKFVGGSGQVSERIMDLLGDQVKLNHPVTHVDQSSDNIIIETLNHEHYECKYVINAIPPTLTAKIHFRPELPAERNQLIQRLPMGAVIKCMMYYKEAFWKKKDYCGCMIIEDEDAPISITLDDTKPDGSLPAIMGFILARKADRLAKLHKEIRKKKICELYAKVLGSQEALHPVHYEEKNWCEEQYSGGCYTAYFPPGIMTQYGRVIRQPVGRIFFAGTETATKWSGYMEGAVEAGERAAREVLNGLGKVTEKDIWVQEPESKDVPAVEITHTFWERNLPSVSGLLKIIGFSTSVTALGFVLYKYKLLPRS
Summary of the method: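 MAO-A enzyme (10 µg/mL) incubated with 0.5 mM tyramine and 100 nM compound for 60 min at 37 °C. H2O2 formed was detected with a peroxidase-coupled fluorogenic kit (ex 530/em 590 nm). Activity expressed as % of vehicle control. Means ± S.E., n = 8.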

[4] = target: T2, Amine oxidase [flavin-containing] B (Homo sapiens, UniProt P27338); assay: Inhibition of MAOB at 100 nM after 60 mins using benylamine as substrate relative to control; set-up: scale not given: the % may be the effect or the level left; settings: 1 h
T2 sequence (P27338 whole entry): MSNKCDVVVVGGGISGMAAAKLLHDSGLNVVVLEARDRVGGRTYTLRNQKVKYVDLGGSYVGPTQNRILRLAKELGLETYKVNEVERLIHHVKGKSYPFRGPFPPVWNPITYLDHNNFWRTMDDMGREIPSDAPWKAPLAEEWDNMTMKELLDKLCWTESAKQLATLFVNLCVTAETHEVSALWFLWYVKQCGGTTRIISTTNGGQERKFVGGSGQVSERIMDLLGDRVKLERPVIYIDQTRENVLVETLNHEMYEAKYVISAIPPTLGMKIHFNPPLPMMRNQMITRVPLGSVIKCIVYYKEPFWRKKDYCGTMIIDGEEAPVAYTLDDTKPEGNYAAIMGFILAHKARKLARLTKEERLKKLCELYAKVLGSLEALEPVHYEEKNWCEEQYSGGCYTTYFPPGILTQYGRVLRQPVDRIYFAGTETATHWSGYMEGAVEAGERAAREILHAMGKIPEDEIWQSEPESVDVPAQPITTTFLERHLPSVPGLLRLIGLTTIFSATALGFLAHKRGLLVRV

[5] = target: T2, Amine oxidase [flavin-containing] B; assay: Inhibition of MAOB at 100 nM after 60 mins using tyramine as substrate relative to control; set-up: scale not given: the % may be the effect or the level left; settings: 1 h
[6] = system: PC-12; assay: Induction of apoptosis in rat PC12 cells assessed as length of migrated cell nucleus at 1 mM after 3 hrs by comet assay; format: toxicity, cell-based; settings: pc-12, 3 h, 1000 µM
Summary of the method: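 PC12 cells (5×10^5/well in PBS(-)) exposed to 1.0 mM final compound for 3 h at 37 °C. Cells embedded in low-melt agarose, lysed 1 h at 4 °C, then alkaline unwinding 30 min. Electrophoresed at 15 V for 30 min and stained with SYBR Green. 200 cells scored per sample under fluorescence at ×200. Whole comet length measured with an ocular micrometer.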

[7] = system: PC-12; assay: Cytotoxicity against rat PC12 cells assessed as effect on cell viability at 0.01 mM after 48 hrs by tetrazolium/formazan assay; format: cell-based; settings: pc-12, 48 h, 10 µM
Summary of the method: (§1)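 PC12 cells in log growth, seeded at 3×10^5 cells/mL in serum-containing DMEM. After 24 h, medium replaced with the derivative diluted in serum-free DMEM. After 48 h exposure, CCK-8 (WST tetrazolium) added for 4 h at 37 °C. A490 read and viability expressed as % of untreated control. Means ± S.E., n = 3-6. Dunnett test after ANOVA.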

[8] = system: PC-12; assay: Cytotoxicity against rat PC12 cells assessed as effect on cell viability at 0.05 to 1 mM after 48 hrs by tetrazolium/formazan assay; format: cell-based; settings: pc-12, 48 h, 1000 µM; summary of the method: as §1

| Compound | Activity [1] | Activity [2] | Activity [7] | other results |
| --- | --- | --- | --- | --- |
| CCCCC1NCCc2ccccc21 (stereo unspecified) | Toxic | Toxic | – | – |
| C#CCN1CCc2ccccc2C1C1CC1 (stereo unspecified) | – | – | – | Activity at 0.1 µM [3]: 96.2%; Activity at 0.1 µM [4]: 97.5%; Activity at 0.1 µM [5]: 98.4% |
| C#CCN(C)[C@H](C)Cc1ccccc1 [SELEGILINE] | – | – | – | Activity at 0.1 µM [3]: 94.2% |
| CCCC1NCCc2ccccc21 (stereo unspecified) | Toxic | Toxic | – | – |
| CCCCCCC1NCCc2ccccc21 (stereo unspecified) | Toxic | Toxic | Non-toxic | Activity [6]: 150 um; Activity [8]: Toxic |
| c1ccc2c(c1)CCNC2C1CCCCC1 (stereo unspecified) | – | Toxic | Non-toxic | Activity [6]: 120 um; Activity [8]: Toxic |
| CCCCCC1NCCc2ccccc21 (stereo unspecified) | Toxic | Toxic | – | – |
| c1ccc2c(c1)CCNC2C1CCCC1 (stereo unspecified) | – | Toxic | Non-toxic | – |
| CCC1NCCc2ccccc21 (stereo unspecified) | Toxic | Toxic | – | – |
| c1ccc2c(c1)CCNC2C1CC1 (stereo unspecified) | – | Toxic | Non-toxic | – |
| C#CCN1CCc2ccccc2C1C (stereo unspecified) | – | – | – | Activity at 0.1 µM [3]: 97.5%; Activity at 0.1 µM [4]: 99.4%; Activity at 0.1 µM [5]: 101% |
| c1ccc2c(c1)CCNC2C1CCC1 (stereo unspecified) | – | Toxic | Non-toxic | – |
| C[n+]1ccc(-c2ccccc2)cc1.[Cl-] | – | – | – | Activity [6]: 60 um |
